DTT redox prof: compounds producing H2O2 with reducing agent – biochemical, NIH compound library profiling, artefact control for MLSCN library redox annotation, primary screen. DTT-dependent redox cycling H2O2, phenol red/HRP absorbance; 100% = 100 µM peroxide control, 0% = buffer. activation, % at 10 µM. hit rate 0.03% among 200,000. AID 878, 2007;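 active means activation of at least 50% relative to the plate's high and low controls in the primary single-dose screen; inactive means activation below 50%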;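 further: compound incubated with DTT at 0.8 mM final as the reducing agent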
p97 ATPase inh: inhibitors of human p97 ATPase, primary screen, biochemical | Transitional endoplasmic reticulum ATPase (Homo sapiens), P55072 | recombinant p97 ATPase, Kinase-Glo ATP luminescence, 3 h | inhibition, % at 8 µM | hit rate 0.42% among 220,000; in the data active means inhibition above about 15%
Cl transport mod: KCC2 cotransporter modulators, thallium flux, primary screen, cell-based, HEK293 KCC2, FluoZin-2 fluorescence, MLSMR; KCC2 cells, thallium flux FluoZin-2 fluorescence; B-score of Tl+ flux slope (higher = more flux/activation; lower = inhibition) at 10 µM; AID 1456, 2008; Solute carrier family 12 member 5 (Homo sapiens), Q9H2X9; hit rate 2.2% among 190,000;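 active means thallium flux slope and its plate-corrected score both differing from the plate sample mean at a set confidence after two filtering rounds, in either direction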;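 further: slope of fluorescence scaled to starting intensity during 10 to 20 s after thallium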
PKD1 kinase inh: inhibitors of human PKD1 kinase, biochemical, fluorescence polarization | PKD1 kinase fluorescence polarization assay | inhibition, % (concentration not given with the values) | hit rate 0.056% among 200,000; in the data active means inhibition above about 50%
ROMK primary: ROMK potassium channel modulators, primary screen, cell-based, thallium flux, MLSMR library; AID 1918, 2009; hit rate 2% among 130,000; Tet-inducible ROMK, thallium flux fluorescence; actives lie on both sides; B-score at 10 µM;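 active means signal ratio slope over the read window, or its plate-corrected B-score, at least 3 SD from the plate mean, either direction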;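 further: B-score of the F/F0 ratio slope over 7 to 12 s after thallium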
MDM2 E3 inh: MDM2-luciferase reporter signal enhancers, primary screen, MDM2 E3 ligase inhibitor project, cell-based, luminescence, 1536-well; E3 ubiquitin-protein ligase Mdm2 (Homo sapiens), Q00987; cell-based MDM2 ubiquitination luciferase reporter, 2 h; 0 = plate control, 100 = twice control, blank-subtracted; signal enhancement, % at 5 µM; hit rate 0.11% among 210,000; AID 1230, 2008;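 active means signal enhancement of 30% or more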;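 further: luminescence tracks abundance of the self-degrading MDM2-luciferase fusion protein; higher signal means inhibition of MDM2 E3 ligase activity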
Target sequence (Q00987 whole entry, looked up, the tested form may be a part): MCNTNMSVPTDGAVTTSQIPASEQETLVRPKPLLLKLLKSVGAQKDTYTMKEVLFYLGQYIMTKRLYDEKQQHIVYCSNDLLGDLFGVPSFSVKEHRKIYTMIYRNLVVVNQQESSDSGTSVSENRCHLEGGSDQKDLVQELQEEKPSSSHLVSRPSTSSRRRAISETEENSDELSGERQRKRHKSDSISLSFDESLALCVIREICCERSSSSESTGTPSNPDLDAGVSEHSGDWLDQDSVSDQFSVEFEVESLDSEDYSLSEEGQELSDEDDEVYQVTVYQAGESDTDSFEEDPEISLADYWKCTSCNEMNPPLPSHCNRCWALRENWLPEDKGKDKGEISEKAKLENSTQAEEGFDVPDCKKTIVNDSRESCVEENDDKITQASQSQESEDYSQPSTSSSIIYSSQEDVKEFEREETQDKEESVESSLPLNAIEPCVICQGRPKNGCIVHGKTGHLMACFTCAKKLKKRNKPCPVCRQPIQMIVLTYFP
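system = mammalian cells stably expressing self-ubiquitinating, self-degrading MDM2 E3–luciferase fusion | quantity = 2000 cells per well seeded | incubation = 4 h cell settling then 2 h compound exposure, 37 °C | signal = SteadyLite luminescence, 15 min reagent step | benchmarks = plate control and blank wells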
Numbers stand for hits; n = inactive; x = no result given. Hits are enriched below; roughly 3.4% of the tested compounds scored in any of these assays.

SMILES | DTT redox prof | p97 ATPase inh | Cl transport mod | PKD1 kinase inh | ROMK primary | MDM2 E3 inh
O=C1NC(=S)S/C1=C/c1ccc(N2CCOCC2)o1 | n | n | -7.7 | n | -3.3 | n
COCCN(C(=O)Cn1nnc2ccccc21)C(C(=O)NC1CCCC1)c1cccc(OC)c1OC (centres undefined) | n | n | n | n | x | n
O=C1S/C(=C\c2ccc(O)c([N+](=O)[O-])c2)C(=O)N1c1ccccc1Cl | n | n | -3.46 | n | -3.56 | n
COc1ccc(N2C(=O)[C@@H]3[C@H](C2=O)[C@H]2c4ccccc4C=CN2[C@@H]3C(C)=O)cc1 | n | n | n | n | -3.6 | n
O=C(COc1ccccc1)NNc1nc2c(F)cc(F)cc2s1 | n | n | n | n | n | n
CCCCn1c(-c2cccs2)nc2nc3ccccc3nc21 | n | n | x | n | x | n
Cc1cc(=O)oc2cc(OCC(=O)NCc3ccccn3)ccc12 | n | n | n | n | x | n
S=c1nc(-c2ccccc2)n(Cc2ccco2)c2c1CCCC2 | n | n | 15 | n | x | x
O=C(c1cn(-c2ccccc2)nc1-c1cccs1)N1CCOCC1 | n | n | n | n | x | 32.7
CCO[C@@H]1OC(C(=O)NCc2ccccc2)=C[C@H](c2csc3ccccc23)[C@H]1CCCO | n | n | -2.9 | n | x | x
S=C(NCCCN1CCOCC1)NCCCN1CCOCC1 | n | n | n | n | n | n
O=C(c1ccccc1Oc1ccccc1)N1CCN(c2ccccc2)CC1 | n | n | n | n | x | n
Cc1ccc2c(c1)c1ccc3c(c1n2C)C(=O)C=CC3=O | x | n | n | x | n | 40
O=C(NCC1COc2ccccc2O1)c1ccccc1 (centres undefined) | n | n | n | n | x | n
Cc1cccc(NC(=O)Cc2ccc(F)cc2)c1 | n | n | n | n | n | n
COc1ccc(C(=O)N2CCN(c3nnnn3-c3ccccc3)CC2)cc1OC | n | n | n | n | x | n
CC(=O)c1ccc(NC(=S)Nc2cccc3cnccc23)cc1 | x | 17 | n | x | x | x
O=c1c2cc(Cl)ccc2[nH]c(=S)n1Cc1ccco1 | n | n | 20 | n | x | n
Cc1ccc(NC(=S)NNC(=O)c2nn(C)c(C)c2Cl)cc1 | n | n | n | n | x | n
O=c1c(C(c2ccccc2)c2c(O)sc3ccccc3c2=O)c(O)sc2ccccc12 | n | n | 20.7 | n | x | n
O=C(NC(=S)N1CCN(c2ccc([N+](=O)[O-])cc2)CC1)c1ccc(F)cc1 | n | n | 25 | n | n | n
CCOC(=O)/C=C(\C)Sc1cc(O)c2ccccc2c1O | x | 36.0 | n | x | x | n
Cc1cc(NC(=O)CSc2nc(-c3ccccc3)nc3c2c(=O)n(C)c(=O)n3C)no1 | n | n | n | n | x | n
Cc1cccc(NC(=O)NCc2ccc3c(c2)OCO3)c1C | n | n | n | n | n | n
CC(C)COn1c(=S)[nH]c2ccccc2c1=O | n | n | 49 | n | x | n
SMILES | DTT redox prof | p97 ATPase inh | Cl transport mod | PKD1 kinase inh | ROMK primary | MDM2 E3 inh
COCCNc1nc2sc3c(c2c(=O)n1Cc1ccco1)CCCCC3 | n | n | n | n | x | n
CCn1cc(C(=O)NCc2ccc3c(c2)OCO3)c(=O)c2cc(S(=O)(=O)N(C)C)ccc21 | n | n | n | n | n | n
O=C(Cn1nc(Cc2ccncc2)c2ccccc2c1=O)N1CCc2ccccc2C1 | n | n | -3.7 | n | x | n
Cc1cc(C(=O)OCC(=O)Nc2cc(S(=O)(=O)N3CCOCC3)ccc2Cl)c(C)o1 | n | 16 | x | n | n | n
O=C(Cn1cc[n+](CC(=O)c2ccccc2)c1)c1ccccc1 | n | n | x | n | x | n
Cc1ccc(Cl)cc1N1CCN(C(=O)Cn2ccc3ccccc3c2=O)CC1 | n | n | x | n | -3.6 | n
Cc1onc(-c2ccccc2)c1C(=O)NNC(=S)NC(=O)c1ccc(Br)cc1 | n | n | 20 | n | n | n
O=C(C1CCCN(S(=O)(=O)c2cccc3nsnc23)C1)N1CC=C(c2ccccc2)CC1 (centres undefined) | n | n | n | n | -4.3 | n
